Compounds with a hit are over-represented: about 2.2% of the library has one in this group of screens.
Neddyl block: blocks human cullin neddylation. P61081+Q13564. inhibition, % at 25 µM. 360,000 tested, 0.58% active. TR-FRET cullin neddylation, biochemical; in the data active = inhibition above about 36%
M18AAP inhibitor: blocks P. falciparum M18 aspartyl aminopeptidase | recombinant PfM18AAP, H-Glu-NHMec fluorogenic cleavage | 290,000 tested, 1.2% active | inhibition, % at 7.35 µM;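 active = inhibition above the campaign mean inhibition over all tested compounds plus 3 SD, cut at about 28% in these data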;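 note: 0% = plate median of test compound wells and 100% = 2 mM ZnCl2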
PfGluPho inh: PfG6PD (Plasmodium falciparum) enzyme inhibition | PfGluPho enzyme, NADPH resazurin-diaphorase fluorescence | inhibition, % at 20 µM | 350,000 tested, 0.78% active | AID 504690;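 active = inhibition reaching at least a set limit at 20 µM in the primary screen, cut at about 59% in these data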;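 note: 0% = DMSO wells with substrate and 100% = DMSO wells lacking glucose-6-phosphate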
HKDC1 inh: inhibitors of human hexokinase HKDC1; Q2TB90; recombinant HKDC1, G6PDH/diaphorase resazurin coupled fluorescence; inhibition, % at 20 µM; 340,000 tested, 0.16% active; AID 493160;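 active = inhibition above about 35% when tested at 20 µM, limit read from the data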;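 note: plate controls were DMSO wells with enzyme for no effect and DMSO wells lacking enzyme for full effect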
Target sequence (Q2TB90 whole entry, looked up): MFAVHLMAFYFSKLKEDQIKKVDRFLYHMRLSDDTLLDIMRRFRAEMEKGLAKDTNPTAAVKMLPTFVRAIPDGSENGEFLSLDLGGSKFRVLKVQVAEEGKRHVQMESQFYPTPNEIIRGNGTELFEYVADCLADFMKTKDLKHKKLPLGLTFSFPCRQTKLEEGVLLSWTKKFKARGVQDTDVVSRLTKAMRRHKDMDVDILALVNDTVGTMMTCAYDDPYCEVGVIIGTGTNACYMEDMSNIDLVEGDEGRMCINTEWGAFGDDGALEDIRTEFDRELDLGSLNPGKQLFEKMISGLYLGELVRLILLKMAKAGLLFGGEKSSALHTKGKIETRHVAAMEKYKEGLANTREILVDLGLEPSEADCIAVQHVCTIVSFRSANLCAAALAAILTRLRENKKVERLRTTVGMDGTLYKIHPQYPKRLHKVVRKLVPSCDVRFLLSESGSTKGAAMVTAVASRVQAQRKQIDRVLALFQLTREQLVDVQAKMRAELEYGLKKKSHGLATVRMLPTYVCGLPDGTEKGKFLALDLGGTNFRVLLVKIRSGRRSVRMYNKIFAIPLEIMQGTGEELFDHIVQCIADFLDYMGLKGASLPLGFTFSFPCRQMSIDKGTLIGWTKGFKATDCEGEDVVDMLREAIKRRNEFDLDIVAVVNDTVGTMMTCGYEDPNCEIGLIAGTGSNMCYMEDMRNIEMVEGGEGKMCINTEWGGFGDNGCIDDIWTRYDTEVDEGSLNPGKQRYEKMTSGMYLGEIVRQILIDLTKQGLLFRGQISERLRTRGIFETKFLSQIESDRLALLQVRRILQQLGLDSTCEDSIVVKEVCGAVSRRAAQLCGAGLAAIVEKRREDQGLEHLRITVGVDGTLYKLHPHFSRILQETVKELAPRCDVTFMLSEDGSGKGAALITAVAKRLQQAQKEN
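Material – in-house recombinant HK5 (HKDC1) enzyme · Quantity – HKDC1 at 5 µg/mL · Buffer or medium – pH 8.0 Tris buffer with 10 mM MgCl2 · Reagent – glucose with 1 mM ATP · Dosing – single 20 µM dose · Times – reaction time 90 min, room temperature, protected from light · Technique – resorufin fluorescence at 613 nm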
An asterisk follows results filed as active; i = inactive; / = not tested or not shown.

SMILES	Neddyl block	M18AAP inhibitor	PfGluPho inh	HKDC1 inh
Nc1nncn1C(=O)c1c(Cl)cccc1Cl	0	-1	3	-1
COc1ccc(C2C=C(c3ccc(Br)s3)Nc3ncnn32)cc1OC (stereo unspecified)	/	36*	/	/
Nc1ccc(N)c(C(=O)O)c1	23	/	71*	36*
Cc1ccc(-n2nc3c(c2NC(=O)CC(C)C)CS(=O)(=O)C3)c(C)c1	1	-3	-7	-5
COc1ccc(OC)c(C2CC(=O)N3CN(c4ccccc4F)CSC3=C2C#N)c1 (stereo unspecified)	-29	28*	53	11
C[C@](N)(Cc1ccc(O)c(O)c1)C(=O)O	0	65*	32	-2
COCCNC(=O)c1cc2cc3ccc(OC)cc3nc2o1	/	6	-2	-1
COc1ccc(N(Cc2cc(=O)[nH]c3ccccc23)C(=O)C(C)C)cc1	-6	7	-12	2
COc1ccc(S(=O)(=O)Nc2cc(Sc3ncn[nH]3)c(O)c3ccccc23)cc1	/	50*	/	/
COc1cc(/C=N/Nc2cc(C)nc(NS(=O)(=O)c3ccc(C)cc3)n2)ccc1O	38	30*	8	-7
COc1ccc(Br)cc1C1CC(=O)N2CN(Cc3ccccc3)CSC2=C1C#N (stereo unspecified)	-55	22	71*	12
COc1ccc(C(=O)Nc2ccc(OCC(=O)N3CCOCC3)cc2)c(OC)c1OC	3	2	-1	-1
O=C(NNc1nc2cc3c(cc2s1)OCO3)c1cccc(F)c1	4	27	46	-8
C/C(=N\NC(=O)c1cc2ccccc2cc1O)c1ccc(C)o1	40*	0	-1	-4
COc1ccc(CC(=O)NC(=S)NNC(=O)COc2c(C)cccc2C)cc1	3	47*	-25	-17
Cc1ccc(CN2CCC(Oc3cccc(C(=O)NCc4cccnc4)c3)CC2)o1	10	-2	18	2
O=C(O)CCn1c(-c2ccccc2)cc2ccccc21	50*	7	-7	-3
CSc1nc(C(C)C)ccc1CNC(=O)CC(C)c1ccccc1 (stereo unspecified)	-9	-5	-4	-3
COC1=CC(=O)C[C@@H](C)[C@]12Oc1c(Cl)c(OC)cc(OC)c1C2=O	46*	6	-10	-7
O=C(NCCCn1ccnc1)c1ccccc1NS(=O)(=O)c1ccc(F)c(F)c1	-8	-2	-9	-7
COc1cc(/C=N/NC(=O)NC2CCCCC2)cc(OC)c1O	0	29*	27	0
CC(=O)c1c(C)[nH]c(C(=O)NCCc2c[nH]c3ccccc23)c1C	-2	-2	-1	-4
COc1cc(C(CC(=O)Nc2cccc(C)n2)N2Cc3ccccc3C2=O)cc(OC)c1OC (stereo unspecified)	-6	-13	-14	-3
Cc1ccc(-n2c(Cc3cccn3C)nnc2SCC(=O)NCc2ccc3c(c2)OCO3)cc1	2	30*	-10	-3
CSc1ccc(C(=S)N2CCN(C)CC2)cc1	0	-1	50	-14
SMILES	Neddyl block	M18AAP inhibitor	PfGluPho inh	HKDC1 inh
Cc1ccc(Cn2c(/C=C/c3ccco3)nc3ccccc32)cc1	45*	2	44	2
NS(=O)(=O)c1ccc(Cl)cc1[N+](=O)[O-]	-27	2	-9	4
CCCc1ccc(/C=C2\C(=O)c3ccccc3C(O)=C2C(=O)OCC)cc1	/	-1	/	/
CCOC(=O)[C@]12CCC=C1N(Cc1ccc3c(c1)OCO3)C(=O)[C@H](CC(=O)NCC1CCCCC1)C2	10	/	/	/
COc1ccc(S(=O)(=O)N=C2C=C(C)C(=O)C(C)=C2)cc1	5	-31	23	11
O=[N+]([O-])c1ccc(COc2cccc3cccnc23)cc1	-34	-10	31	1
Clc1ccc(-n2ncc3c(N4CCCCCC4)ncnc32)cc1	-12	-3	-14	5
O=C(Nc1ccccc1N1CCCC1)c1cccc(-c2cc3ccccc3oc2=O)c1	-13	15	6	0
CN1CC(=O)N(CC(=O)NCCc2ccc(F)cc2)c2ccccc2C1=O	-5	-12	0	-1
Cc1nc2ccccn2c1-c1csc(Nc2cccc(C(=O)O)c2)n1	7	31*	21	-4
C=CCc1c(C)c(C#N)c2nc3ccccc3n2c1NCCN(C)C	43*	-1	-7	-5
O=[N+]([O-])c1ccccc1N/N=C/c1cccc(O)c1O	-14	30*	-9	-5
Cc1cc(NN)nc2ccc(Cl)cc12	13	31*	33	10
O=c1cc2oc3cc(O)c(O)cc3c(-c3ccccc3O)c-2cc1O	-10	44*	13	31
O=C1ON=C(c2ccc([N+](=O)[O-])cc2)/C1=C/c1ccccc1O	-24	29*	9	14
COc1ccc2nc(NNC(=O)COc3ccccc3)sc2c1	-9	38*	0	-7
O=C(Nc1nc(-c2ccccc2)cs1)c1cccnc1	-5	2	-1	-3
CCN(CCn1cccn1)C(=O)c1cccc(OC2CCN(S(C)(=O)=O)CC2)c1	3	2	-12	-2
Cc1nc2c(cnn2CCO)c(=O)[nH]1	-5	/	-2	-4
C=CCc1cccc(/C=N/NC(=O)c2ccc3nc[nH]c3c2)c1O	2	24	1	-18
O=C(CCl)Nc1cccc(Oc2ccccc2)c1	-2	14	10	14
CC(=O)C1C(=O)c2c(cccc2[N+](=O)[O-])C1=Nc1ccc(S(N)(=O)=O)cc1 (stereo unspecified)	-37	31*	4	-2
Cn1c(CC(=O)NNC(=O)c2ccc(Cl)nc2)nc2ccccc21	-10	/	-7	3
CCc1ccc(CN2CCCC(C(=O)Nc3ccccc3-c3ccc(OC)cc3)C2)o1 (stereo unspecified)	7	-11	15	3
O=C1C=CC(=O)C(CNc2ccc(C(=O)OCc3ccccc3)cc2)=C1	15	/	75*	47*
SMILES	Neddyl block	M18AAP inhibitor	PfGluPho inh	HKDC1 inh
Cc1ccc(-c2csc(NC(=O)c3ccc(-c4ccccc4)cc3)n2)o1	16	-16	60*	4
CCOc1ccccc1N1CCN(Cc2cc3c(cc2[N+](=O)[O-])OCO3)CC1	-10	6	16	2
O=[N+]([O-])c1ccc(-c2cn3nc(-c4ccccc4)c(-c4ccccc4)nc3n2)cc1	31	30*	19	-2
Cc1ccc(-c2c(C(=O)N/N=C/c3ccc4c(c3)OCO4)nnn2-c2nonc2N)cc1	50*	7	28	0
CCc1nnc(NC(=O)CSCc2cc(=O)n3nc(C)sc3n2)s1	-2	-6	11	-6
Oc1cccc(/C=N/NC(=S)NCCN2CCOCC2)c1O	4	29*	-14	4
CC(C)(C)c1cc(CCC(=O)NCCc2ccccn2)cc(C(C)(C)C)c1O	-3	-6	1	0
C[C@@]12C(=O)Nc3ccccc3C(=O)N1[C@H]1c3cc(Br)ccc3OC[C@@H]1[C@@H]2c1ccccc1	-75	/	-1	9
CSc1nc2[nH]ncc2c(=O)n1-c1ccccc1	6	61*	23	-7
